# Experimental data: ChEMBL document CHEMBL3817731, “Synthesis and investigation of novel benzimidazole derivatives as antifungal agents” (Bioorg Med Chem, 2016)
# Activity calls are given as the source filed them. The calls are words filed in the database; no cut-off is given here.
# Columns and labels:
# Candida albicans [1] = assay: Fungistatic activity against Candida albicans ATCC 64124 assessed as reduction in fungal population at MIC after 24 hrs by time kill assay
# Aspergillus nidulans = assay: Antifungal activity against Aspergillus nidulans ATCC 38163 after 48 hrs by CLSI M38-A2 method; type: functional; settings: ATCC 38163, 48 h
# Aspergillus flavus = assay: Antifungal activity against Aspergillus flavus ATCC MYA-3631 after 48 hrs by CLSI M38-A2 method; type: functional; settings: ATCC MYA-3631, 48 h
# Candida albicans [2] = assay: Fungicidal activity against Candida albicans ATCC 64124 assessed as reduction in fungal population at 2 times MIC after 24 to 48 hrs by time kill assay; type: functional
# A549 = assay: Cytotoxicity against human A549 cells assessed as reduction in cell survival after 24 hrs by resazurin assay; type: cell-based; settings: A549, 24 h
# How it was run: (§1)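 Human A549 cells treated 24 h; BEAS 2B cells treated 6 h or 24 h. DMSO-treated cells served as negative control and Triton X-treated cells as positive control. Read-out was cell survival.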
# [3] = Cytotoxicity against human BEAS2B cells assessed as reduction in cell survival after 24 hrs by resazurin assay; type: cell-based; settings: BEAS-2B
# How it was run: as §1
# Candida albicans [4] = assay: Induction of ROS production in Candida albicans ATCC 10231 at 1 to 2 times MIC after 1 hr by DCFH-DA probe based fluorescence microscopy; type: functional, organism-based
# Candida albicans [5] = assay: Antifungal activity against Candida albicans ATCC MYA-1003 after 48 hrs by CLSI M27-A3 method; type: functional; settings: ATCC MYA-1003, 48 h
# Candida albicans [6] = assay: Antifungal activity against Candida albicans ATCC MYA-90819 after 48 hrs by CLSI M27-A3 method; type: functional; settings: ATCC MYA-90819, 48 h
# Candida albicans [7] = assay: Antifungal activity against Candida albicans ATCC MYA-2876 after 48 hrs by CLSI M27-A3 method; type: functional; settings: ATCC MYA-2876, 48 h
# Candida albicans [8] = assay: Antifungal activity against Candida albicans ATCC MYA-2310 after 48 hrs by CLSI M27-A3 method; type: functional; settings: ATCC MYA-2310, 48 h
# Candida albicans [9] = assay: Antifungal activity against Candida albicans ATCC MYA-1237 after 48 hrs by CLSI M27-A3 method; type: functional; settings: ATCC MYA-1237, 48 h
# [10] = Cytotoxicity against human BEAS2B cells assessed as reduction in cell survival after 6 hrs by resazurin assay; type: cell-based; settings: beas-2b
# How it was run: as §1
# Candida parapsilosis = assay: Antifungal activity against Candida parapsilosis ATCC 22019 after 48 hrs by CLSI M27-A3 method; type: functional; settings: Lodderomyces parapsilosis, ATCC 22019, 48 h
# Nakaseomyces glabratus = assay: Antifungal activity against Candida glabrata ATCC 2001 after 48 hrs by CLSI M27-A3 method; type: functional; settings: CBS 138, 48 h
# Candida albicans [11] = assay: Fungistatic activity against Candida albicans ATCC 64124 assessed as reduction in fungal population at MIC upto 24 hrs by time kill assay; type: functional, organism-based
# Aspergillus terreus = assay: Antifungal activity against Aspergillus terreus ATCC MYA3633 after 48 hrs by CLSI M38-A2 method; type: functional; settings: ATCC MYA3633, 48 h
# Candida albicans [12] = assay: Antifungal activity against Candida albicans ATCC 64124 after 48 hrs by CLSI M27-A3 method; type: functional; settings: ATCC 64124, 48 h
# Pichia kudriavzevii = assay: Antifungal activity against Candida krusei ATCC 6258 after 48 hrs by CLSI M27-A3 method; type: functional; settings: ATCC 6258, 48 h
# Candida albicans [13] = assay: Fungicidal activity against Candida albicans ATCC 64124 assessed as reduction in fungal population at MIC after 9 hrs by time kill assay; type: functional
# Candida albicans [14] = assay: Antifungal activity against Candida albicans ATCC 10231 after 48 hrs by CLSI M27-A3 method; type: functional; settings: ATCC 10231, 48 h
# Candida albicans [15] = assay: Induction of ROS production in Candida albicans ATCC 10231 at 8 to 16 ug/ml after 1 hr by DCFH-DA probe based fluorescence microscopy; type: functional, organism-based
# How it was run: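 C. albicans ATCC 10231 yeast cells exposed to drug at 8 and 16 µg/mL for 1 h at 35 °C, alongside untreated and AmB controls. Cells were then stained with DCFH-DA (20 µg/mL) for 30 min in the dark. Intracellular ROS was visualised by fluorescence microscopy.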
Compound,Activity (Candida albicans [1]) [log10CFU],MIC (Aspergillus nidulans) [µg/mL],MIC (Aspergillus flavus) [µg/mL],Activity (Candida albicans [2]),IC50 (A549) [µg/mL],IC50 [3] [µg/mL],Activity (Candida albicans [4]),MIC (Candida albicans [5]) [µg/mL],MIC (Candida albicans [6]) [µg/mL],MIC (Candida albicans [7]) [µg/mL],MIC (Candida albicans [8]) [µg/mL],MIC (Candida albicans [9]) [µg/mL],Activity [10],MIC (Candida parapsilosis) [µg/mL],MIC (Nakaseomyces glabratus) [µg/mL],Activity (Candida albicans [11]),MIC (Aspergillus terreus) [µg/mL],MIC (Candida albicans [12]) [µg/mL],MIC (Pichia kudriavzevii) [µg/mL],MIC (Candida albicans [14]) [µg/mL],other results
CN1CCN(c2ccc3[nH]c(-c4ccc5[nH]c(-c6ccc(O)cc6)nc5c4)nc3c2)CC1 [HOECHST 33258],1,1.95,31.2,5 log10CFU,≥ 31.2,≥ 31.2,Active,7.8,7.8,7.8,3.9,3.9,Non-toxic,0.975,0.975,Active,–,–,–,–,–
C[C@@H]1[C@H](O)[C@@H](C)/C=C/C=C/C=C/C=C/C=C/C=C/C=C/[C@H](O[C@@H]2O[C@H](C)[C@@H](O)[C@H](N)[C@@H]2O)C[C@@H]2O[C@](O)(C[C@@H](O)C[C@@H](O)[C@H](O)CC[C@@H](O)C[C@@H](O)CC(=O)O[C@H]1C)C[C@H](O)[C@H]2C(=O)O [AMPHOTERICIN B],–,–,–,Active,–,–,Active,3.9,0.975,1.95,1.95,3.9,–,1.95,1.95,–,3.9,3.9,3.9,3.9,Activity (Candida albicans [13]): Active
CCOc1ccc(-c2nc3cc(-c4nc5cc(N6CCN(C)CC6)ccc5[nH]4)ccc3[nH]2)cc1,1,3.9,31.2,5 log10CFU,0.98,1.95,Active,15.6,7.8,7.8,7.8,7.8,Non-toxic,3.9,7.8,Active,7.8,7.8,7.8,7.8,–
COc1ccc(-c2nc3cc(-c4nc5cc(N6CCN(C)CC6)ccc5[nH]4)ccc3[nH]2)cc1,–,15.6,31.2,–,0.98,1.95,–,> 31.2,15.6,15.6,7.8,15.6,Non-toxic,3.9,3.9,–,15.6,31.2,31.2,15.6,–
C#CCOc1ccc(-c2nc3ccc(-c4nc5ccc(N6CCN(C)CC6)cc5[nH]4)cc3[nH]2)cc1,–,–,> 31.2,–,15.6,0.98,–,–,–,7.8,7.8,> 31.2,Non-toxic,1.95,7.8,–,–,31.2,7.8,7.8,–
CCCCCCCCCCCCN1CCN(c2ccc3nc(-c4ccc5nc(-c6ccc(O)cc6)[nH]c5c4)[nH]c3c2)CC1,–,> 31.2,> 31.2,–,–,–,–,> 31.2,> 31.2,> 31.2,> 31.2,> 31.2,–,> 31.2,> 31.2,–,> 31.2,> 31.2,> 31.2,> 31.2,Activity (Candida albicans [15]): inactive
